# The source made the active and inactive calls. The calls are words filed in the database; no cut-off is given here.
# Columns and labels:
# [1] = Cytotoxicity against NMRI mouse macrophages by MTT assay; format: cell-based; conditions: macrophage
# How it was run: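 Macrophages from the 5-LOX assay wells were used after supernatant collection. Cells received MTT (5 mg/ml in PBS, 20 µl/well) for 4 h at 37 °C, then the formazan was dissolved in DMSO and absorbance was read at 550 nm. Values are mean ± S.D., mostly from triplicate determinations.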
# [2] = target: T1, Polyunsaturated fatty acid 5-lipoxygenase (Homo sapiens, UniProt P09917); test: Inhibition of human 5-LOX in human peripheral blood mononuclear leukocytes assessed as inhibition of calymycin A23187-stimulated LTB4 production preincubated for 15 mins before stimulation measured after 15 mins by enzyme immunoassay
# T1 sequence (P09917 whole entry): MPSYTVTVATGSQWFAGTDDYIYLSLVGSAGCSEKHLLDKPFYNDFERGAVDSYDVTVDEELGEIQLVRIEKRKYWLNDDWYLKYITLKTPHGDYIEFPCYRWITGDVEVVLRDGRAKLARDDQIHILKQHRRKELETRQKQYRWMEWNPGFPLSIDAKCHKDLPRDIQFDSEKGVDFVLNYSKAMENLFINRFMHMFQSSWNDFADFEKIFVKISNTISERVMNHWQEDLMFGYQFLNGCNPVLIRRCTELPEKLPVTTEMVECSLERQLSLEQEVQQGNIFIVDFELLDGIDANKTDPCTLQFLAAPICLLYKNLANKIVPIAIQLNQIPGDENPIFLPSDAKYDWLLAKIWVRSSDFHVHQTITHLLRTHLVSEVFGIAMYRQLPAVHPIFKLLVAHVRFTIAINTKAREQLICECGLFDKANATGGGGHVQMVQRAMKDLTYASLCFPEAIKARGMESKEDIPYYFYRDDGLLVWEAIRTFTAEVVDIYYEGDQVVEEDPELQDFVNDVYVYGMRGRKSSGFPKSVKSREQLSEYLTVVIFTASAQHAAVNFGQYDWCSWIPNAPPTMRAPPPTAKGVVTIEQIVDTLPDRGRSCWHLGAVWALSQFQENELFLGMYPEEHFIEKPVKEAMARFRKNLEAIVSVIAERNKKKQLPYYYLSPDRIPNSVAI
# How it was run: (§1)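 Human peripheral blood mononuclear leukocytes (5 × 10^6 cells/ml) in HBSS were preincubated with compound or vehicle for 15 min at 37 °C. Calcimycin (A23187, 30 µM) was added for a further 15 min and the reaction was stopped with 1 N HCl. LTB4 was quantified by EIA. The assay was run by a contract laboratory.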
# [3] = test system: Radical scavenging activity; test: Antioxidant activity assessed as DPPH radical scavenging activity; format: functional
# How it was run: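 DPPH radical scavenging run by a previously published method, with quercetin as positive control; triplicate tests, with absorbances averaged before calculating activity.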
# [4] = target: T2, Prostaglandin G/H synthase 1 (Homo sapiens, UniProt P23219); test: Inhibition of COX1 in human platelets assessed as inhibition of conversion of arachidonic acid to PGE2 at 1 uM preincubated for 15 mins before substrate addition measured after 15 mins by enzyme immunoassay
# How it was run: (§2)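 Human platelets (5 × 10^7/ml) in HBSS (15 mM, pH 7.4) were incubated with compound or vehicle for 15 min at 37 °C. Arachidonic acid (100 µM) was added for 15 min and the reaction was stopped with 1 N HCl. PGE2 was measured by EIA. The assay was run by a contract laboratory.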
# [5] = target: T3, Polyunsaturated fatty acid 5-lipoxygenase (Homo sapiens) (UniProt P09917); test: Inhibition of human 5-LOX in human peripheral blood mononuclear leukocytes assessed as inhibition of calymycin A23187 stimulated LTB4 production at 10 nM preincubated for 15 mins before stimulation measured after 15 mins by enzyme immunoassay; how it was run: as §1
# T3 sequence (whole entry): T1 sequence (P09917 whole entry)
# [6] = target: T4, Polyunsaturated fatty acid 5-lipoxygenase (Mus musculus, UniProt P48999); test: (§3) Inhibition of 5-LOX in calcium ionophore A23187-stimulated NMRI mouse macrophage assessed as inhibition of LTC4 production preincubated for 60 mins before stimulation measured after 2 hrs by ELISA
# T4 sequence (P48999 whole entry): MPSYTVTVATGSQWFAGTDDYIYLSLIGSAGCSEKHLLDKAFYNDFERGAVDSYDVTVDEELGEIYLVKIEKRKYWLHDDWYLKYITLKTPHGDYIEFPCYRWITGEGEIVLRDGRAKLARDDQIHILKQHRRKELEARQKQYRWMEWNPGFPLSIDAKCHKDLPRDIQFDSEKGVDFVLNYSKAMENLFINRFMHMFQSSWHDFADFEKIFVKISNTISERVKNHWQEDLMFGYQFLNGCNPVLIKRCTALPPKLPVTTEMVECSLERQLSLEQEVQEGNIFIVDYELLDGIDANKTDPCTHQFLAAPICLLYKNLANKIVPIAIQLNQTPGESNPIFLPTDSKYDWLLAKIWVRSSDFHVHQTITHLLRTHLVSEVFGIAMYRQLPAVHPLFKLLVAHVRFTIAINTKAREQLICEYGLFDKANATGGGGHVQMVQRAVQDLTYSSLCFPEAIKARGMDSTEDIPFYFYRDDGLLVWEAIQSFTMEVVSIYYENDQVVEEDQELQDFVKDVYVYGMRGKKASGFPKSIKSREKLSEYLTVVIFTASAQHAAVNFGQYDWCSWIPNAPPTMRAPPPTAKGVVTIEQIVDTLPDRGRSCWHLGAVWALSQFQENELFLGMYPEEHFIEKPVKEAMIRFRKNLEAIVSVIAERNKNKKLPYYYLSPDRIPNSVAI
# How it was run: (§4)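 Male NMRI mice (20 ± 5 g) were given 1 ml thioglycolate ip and peritoneal macrophages were lavaged with PBS 3 days later. Cells were adhered overnight at 5 × 10^5 cells/well and then moved to serum-free DMEM. Compound was added for 60 min at 37 °C, then A23187 to a final 10^-6 M for 2 h. Supernatant cysLTs were measured by ELISA against a standard curve. Values are mean ± S.D., mostly triplicate, compared by unpaired t-test.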
# [7] = target: T5, Polyunsaturated fatty acid 5-lipoxygenase (Mus musculus) (UniProt P48999); test: as §3; how it was run: as §4
# T5 sequence (whole entry): T4 sequence (P48999 whole entry)
# [8] = target: T6, Prostaglandin G/H synthase 2 (Homo sapiens) (UniProt P35354); test: Inhibition of human recombinant COX2 expressed in insect Sf21 cells assessed as inhibition of conversion of arachidonic acid to PGE2 at 1 uM preincubated for 15 mins before substrate addition measured after 5 mins by enzyme immunoassay
# T6 sequence (whole entry): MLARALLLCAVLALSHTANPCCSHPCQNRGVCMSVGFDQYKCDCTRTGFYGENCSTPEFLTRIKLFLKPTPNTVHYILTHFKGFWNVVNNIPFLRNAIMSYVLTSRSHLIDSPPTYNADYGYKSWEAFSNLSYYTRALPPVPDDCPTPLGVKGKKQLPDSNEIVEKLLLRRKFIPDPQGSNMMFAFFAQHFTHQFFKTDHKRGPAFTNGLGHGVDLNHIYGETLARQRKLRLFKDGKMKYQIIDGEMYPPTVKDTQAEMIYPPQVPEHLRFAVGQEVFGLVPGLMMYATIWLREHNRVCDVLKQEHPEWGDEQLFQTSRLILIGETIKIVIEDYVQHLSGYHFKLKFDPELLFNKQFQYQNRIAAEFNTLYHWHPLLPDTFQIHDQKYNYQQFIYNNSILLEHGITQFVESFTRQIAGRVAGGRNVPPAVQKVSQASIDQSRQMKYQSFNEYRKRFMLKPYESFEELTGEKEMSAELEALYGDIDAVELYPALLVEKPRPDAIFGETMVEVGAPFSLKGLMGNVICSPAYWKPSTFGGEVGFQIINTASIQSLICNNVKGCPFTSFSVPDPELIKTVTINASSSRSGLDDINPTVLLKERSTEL
# How it was run: (§5)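 Human recombinant COX-2 expressed in Sf21 cells (0.11 U) was preincubated with compound or vehicle, 1 mM reduced GSH, 500 µM phenol and 1 µM hematin in Tris-HCl (100 mM, pH 7.7) for 15 min at 37 °C. Arachidonic acid (0.3 mM) was added for 5 min and the reaction was stopped with 1 N HCl. After centrifugation, PGE2 was measured by EIA.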
# [9] = target: T2, Prostaglandin G/H synthase 1; test: Inhibition of COX1 in human platelets assessed as inhibition of conversion of arachidonic acid to PGE2 at 0.1 uM preincubated for 15 mins before substrate addition measured after 15 mins by enzyme immunoassay; how it was run: as §2
# [10] = Inhibition of soybean 15-LOX type 1-B assessed as inhibition of conversion of linoleic acid to (9Z,11E)-(13S)-13-hydroperoxyoctadeca-9,11-dienoate preincubated for 10 mins before substrate addition measured after 6 mins by spectrophotometry; parameters: species or system Glycine max
# How it was run: (§6)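 Soybean lipoxygenase type I-B (80 U/well) in sodium phosphate buffer (100 mM, pH 8.0) was incubated with sample in MeOH for 10 min at 25 °C. Linoleic acid was then added and A234 was followed for 6 min. Samples were run in triplicate. Pure compounds were screened at a final 25 µg/mL.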
# [11] = Metal chelating activity of the compound assessed as formation of iron complex in PBS at pH 7.4 at 50 uM after 10 secs by UV-vis spectrometry in presence of 100 uM FeSO4; format: functional
# How it was run: (§7)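 Compound was taken from a 1 mM methanol stock and diluted to 50 µM in PBS (10 mM, pH 7.4). Salt solution (CuSO4, FeCl3 or FeSO4) was added at 50 or 100 µM. Absorption spectra from 200–600 nm were recorded after 10 s and compared with the compound alone.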
# [12] = Metal chelating activity of the compound assessed as formation of iron complex in PBS at pH 7.4 at 50 uM after 10 secs by UV-vis spectrometry in presence of 100 uM FeCl3; format: functional; how it was run: as §7
# [13] = target: T3, Polyunsaturated fatty acid 5-lipoxygenase (Homo sapiens); test: Inhibition of human 5-LOX in human peripheral blood mononuclear leukocytes assessed as inhibition of calymycin A23187 stimulated LTB4 production at 0.1 uM preincubated for 15 mins before stimulation measured after 15 mins by enzyme immunoassay; how it was run: as §1
# [14] = target: T3, Polyunsaturated fatty acid 5-lipoxygenase (Homo sapiens); test: Inhibition of human 5-LOX in human peripheral blood mononuclear leukocytes assessed as inhibition of calymycin A23187 stimulated LTB4 production at 1 uM preincubated for 15 mins before stimulation measured after 15 mins by enzyme immunoassay; how it was run: as §1
# [15] = target: T7, Prostaglandin G/H synthase 2 (Homo sapiens, UniProt P35354); test: Inhibition of human recombinant COX2 expressed in insect Sf21 cells assessed as inhibition of conversion of arachidonic acid to PGE2 preincubated for 15 mins before substrate addition measured after 5 mins by enzyme immunoassay; how it was run: as §5
# T7 sequence (P35354 whole entry): T6 sequence (whole entry)
# [16] = target: T3, Polyunsaturated fatty acid 5-lipoxygenase (Homo sapiens); test: Inhibition of human 5-LOX in human peripheral blood mononuclear leukocytes assessed as inhibition of calymycin A23187 stimulated LTB4 production at 10 uM preincubated for 15 mins before stimulation measured after 15 mins by enzyme immunoassay; how it was run: as §1
# [17] = target: T6, Prostaglandin G/H synthase 2 (Homo sapiens); test: Inhibition of human recombinant COX2 expressed in insect Sf21 cells assessed as inhibition of conversion of arachidonic acid to PGE2 at 10 nM preincubated for 15 mins before substrate addition measured after 5 mins by enzyme immunoassay; how it was run: as §5
# [18] = target: T6, Prostaglandin G/H synthase 2 (Homo sapiens); test: Inhibition of human recombinant COX2 expressed in insect Sf21 cells assessed as inhibition of conversion of arachidonic acid to PGE2 at 10 uM preincubated for 15 mins before substrate addition measured after 5 mins by enzyme immunoassay; how it was run: as §5
# [19] = Metal chelating activity of the compound assessed as formation of copper complex in PBS at pH 7.4 at 50 uM after 10 secs by UV-vis spectrometry in presence of 100 uM CuSO4; format: functional; how it was run: as §7
# [20] = target: T2, Prostaglandin G/H synthase 1; test: Inhibition of COX1 in human platelets assessed as inhibition of conversion of arachidonic acid to PGE2 at 10 nM preincubated for 15 mins before substrate addition measured after 15 mins by enzyme immunoassay; how it was run: as §2
# [21] = target: T6, Prostaglandin G/H synthase 2 (Homo sapiens); test: Inhibition of human recombinant COX2 expressed in insect Sf21 cells assessed as inhibition of conversion of arachidonic acid to PGE2 at 0.1 uM preincubated for 15 mins before substrate addition measured after 5 mins by enzyme immunoassay; how it was run: as §5
# [22] = target: T2, Prostaglandin G/H synthase 1; test: Inhibition of COX1 in human platelets assessed as inhibition of conversion of arachidonic acid to PGE2 preincubated for 15 mins before substrate addition measured after 15 mins by enzyme immunoassay; how it was run: as §2
# [23] = target: T2, Prostaglandin G/H synthase 1; test: Inhibition of COX1 in human platelets assessed as inhibition of conversion of arachidonic acid to PGE2 at 10 uM preincubated for 15 mins before substrate addition measured after 15 mins by enzyme immunoassay; how it was run: as §2
# Glycine max = test: Inhibition of soybean 15-LOX type 1-B assessed as inhibition of conversion of linoleic acid to (9Z,11E)-(13S)-13-hydroperoxyoctadeca-9,11-dienoate at 25 ug/ml preincubated for 10 mins before substrate addition measured after 6 mins by spectrophotometry; how it was run: as §6
# T2 sequence (P23219 whole entry): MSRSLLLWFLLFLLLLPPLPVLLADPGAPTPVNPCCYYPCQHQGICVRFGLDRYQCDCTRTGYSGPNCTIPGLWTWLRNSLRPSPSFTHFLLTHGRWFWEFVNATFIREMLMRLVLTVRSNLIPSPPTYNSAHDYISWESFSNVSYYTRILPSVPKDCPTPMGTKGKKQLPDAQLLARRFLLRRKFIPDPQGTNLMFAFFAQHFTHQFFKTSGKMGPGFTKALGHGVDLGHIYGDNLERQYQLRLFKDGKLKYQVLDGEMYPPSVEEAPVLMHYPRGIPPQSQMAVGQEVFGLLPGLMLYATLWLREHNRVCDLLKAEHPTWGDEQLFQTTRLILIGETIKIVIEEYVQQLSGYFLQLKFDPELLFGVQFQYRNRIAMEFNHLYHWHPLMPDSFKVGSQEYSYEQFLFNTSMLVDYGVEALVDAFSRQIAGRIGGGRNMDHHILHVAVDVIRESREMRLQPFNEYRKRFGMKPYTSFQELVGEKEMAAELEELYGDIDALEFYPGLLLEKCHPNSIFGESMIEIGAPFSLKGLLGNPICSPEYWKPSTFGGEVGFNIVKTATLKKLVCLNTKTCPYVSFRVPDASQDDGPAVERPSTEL
smiles,measurement,setting,value
CC(=O)c1c(O)cc(O)c(C/C=C(\C)CCC=C(C)C)c1O,Activity,[1],Non-toxic
same,IC50,[2],0.42 µM
same,IC50,[3],46 µM
same,inhibition,[4],-9%
same,inhibition,[5],6%
same,IC50,[6],1.8 µM
same,inhibition,[7],Dose-dependent effect
same,inhibition,[8],60%
same,inhibition,[9],-1%
same,IC50,[10],20.4 µM
same,Activity,[11],inactive
same,Activity,[12],inactive
same,inhibition,[13],13%
same,inhibition,[14],75%
same,IC50,[15],0.4 µM
same,inhibition,[16],102%
same,inhibition,[17],14%
same,inhibition,[18],100%
same,Activity,[19],inactive
same,inhibition,[20],-5%
same,inhibition,[21],28%
same,IC50,[22],6.9 µM
same,inhibition,[23],91%
CC(Cc1ccc(O)c(O)c1)C(C)Cc1ccc(O)c(O)c1 (stereo unspecified) [NORDIHYDROGUAIARETIC ACID],IC50,[10],9.82 µM
same,inhibition,Glycine max,88.8%
O=c1c(O)c(-c2ccc(O)c(O)c2)oc2cc(O)cc(O)c12 [QUERCETIN],IC50,[3],6.91 µM

# From ChEMBL document CHEMBL1914366, “Bioassay-guided identification of an anti-inflammatory prenylated acylphloroglucinol from Melicope ptelefolia and molecular insights into its interaction with 5-lipoxygenase” (Bioorg Med Chem, 2011)
